Results reported in ChEMBL document CHEMBL1131232, “New azole antifungals. 3. Synthesis and antifungal activity of 3-substituted-4(3H)-quinazolinones” (J Med Chem, 1998).
Values after ≈ are worked out from the molar mass of the structure shown.

What was measured:
Candida albicans [1] = assay: (§1) In vivo antifungal activity against murine candidosis model after peroral administration with 2.5 mg/kg at various time intervals. (percent protection for 100% mortality with fluconazole-treated group.); assay type: functional; conditions: route oral
How it was run: (§2)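 Groups of 10 male mice were infected iv with 0.2 mL of C. albicans at 2 to 8×10^7 cfu/mL. Drug was given orally as a suspension in 1% Tween + 0.2% carboxymethylcellulose at 1, 4 and 24 h post-infection; controls got vehicle only. Survival was scored on days 3, 5, 7 and 9. Read-out was % survival on the day all untreated controls died, or on the day all mice given fluconazole at the same dose died.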

[2] = In vitro for antifungal activity against 10 yeasts; assay type: functional; conditions: read-out: MIC
How it was run: (§3)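 Agar dilution on Kimmig's agar with 0.5% glycerol, using ATCC strains or clinical isolates. Drug stocks were 800 μg/mL in 50% ethanol, tested as 2-fold dilutions from 80 to 0.03 μg/mL. Inocula were 10⁵ cfu/mL. […] Geometric means took >80 as 160 and ≤0.03 as 0.03.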

Candida albicans [3] = assay: (§4) In vivo antifungal activity against murine candidosis model after peroral administration with 2.5 mg/kg at various time intervals. (percent protection for 100% mortality with untreated group); assay type: functional; conditions: route oral; how it was run: as §2
[4] = In vitro antifungal activity against 6 filamentous fungi; assay type: functional; conditions: read-out: MIC; how it was run: as §3
Candida albicans [5] = assay: Tested in vivo for anti-candida activity in mice model 1 (dose: 0.5 mg/kg, untreated group).; assay type: functional
Candida albicans [6] = assay: Tested in vivo for anti-candida activity in mice model 1 (dose:0.5 mg/kg, fluconazole-treated group); assay type: functional
Mus musculus [7] = assay: The compound was tested in vivo for anti-candida activity in mice model 2(dose: 1 mg/kg, untreated group).; assay type: functional
Mus musculus [8] = assay: The compound was tested in vivo for anti-candida activity in mice model 2(dose :1 mg/kg,fluconazole-treated group); assay type: functional
Mus musculus [9] = assay: The compound was tested in vivo for anti-candida activity in mice model 1(dose: 1 mg/kg,fluconazole-treated group); assay type: functional
Mus musculus [10] = assay: The compound was tested in vivo for anti-candida activity in mice model 1(dose: 1 mg/kg, untreated group).; assay type: functional
Oryctolagus cuniculus [11] = assay: In vivo antifungal activity against systemic candidosis in rabbit lung at a dose of 12.5 mg/kg, qd, po.; assay type: functional
How it was run: (§5)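 Groups of 10 male New Zealand rabbits were infected iv with C. albicans (1.2×10^7 cfu/kg). Drug was given orally as a suspension in 1% Tween 80 + 0.2% carboxymethylcellulose 4 h post-infection, then qd for 6 more days; controls got vehicle. On day 7, kidney or lung was homogenized in saline and plated on Sabouraud agar (37 °C, 7 days). Read-out was log cfu/g wet tissue.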

Oryctolagus cuniculus [12] = assay: In vivo antifungal activity against systemic candidosis in rabbit kidney at a dose of 12.5 mg/kg, qd, po.; assay type: functional; how it was run: as §5
Mus musculus [13] = assay: as §1; assay type: functional; conditions: route oral; how it was run: as §2
Mus musculus [14] = assay: as §4; assay type: functional; conditions: route oral; how it was run: as §2
Mus musculus [15] = assay: In vivo antifungal activity against murine candidosis model after peroral administration with 0.25 mg/kg at various time intervals. (percent protection for 100% mortality with untreated group); assay type: functional; conditions: route oral; how it was run: as §2
Mus musculus [16] = assay: In vivo antifungal activity against murine candidosis model after peroral administration with 0.25 mg/kg at various time intervals. (percent protection for 100% mortality with fluconazole-treated group.); assay type: functional; conditions: route oral; how it was run: as §2
[17] = Half-life in rats after iv administration; assay type: ADME, organism-based; conditions: rat, in vivo
Candida albicans [18] = assay: In vivo antifungal activity against murine candidosis model after peroral administration with 0.5 mg/kg at various time intervals. (percent protection for 100% mortality with untreated group); assay type: functional; conditions: route oral; how it was run: as §2
Candida albicans [19] = assay: The compound was tested in vitro for antifungal activity against Candida albicans.; assay type: functional; how it was run: as §3
Candida albicans [20] = assay: In vivo antifungal activity against murine candidosis model after peroral administration with 0.5 mg/kg at various time intervals. (percent protection for 100% mortality with fluconazole-treated group.); assay type: functional; conditions: route oral; how it was run: as §2
Rattus norvegicus = assay: In vivo activity against disseminated aspergillosis (liver) in immunocompromized rat model at a dose of 2 mg/kg, bid, po; assay type: functional
Mus musculus [21] = assay: In vivo antifungal activity against murine candidosis model after peroral administration with 0.5 mg/Kg at various time intervals. (percent protection for 100% mortality with untreated group); assay type: functional; how it was run: as §2
Candida albicans [22] = assay: In vivo antifungal activity against murine candidosis model after peroral administration with 1 mg/kg at various time intervals. (percent protection for 100% mortality with fluconazole-treated group.); assay type: functional; conditions: route oral; how it was run: as §2
Candida albicans [23] = assay: In vivo antifungal activity against murine candidosis model after peroral administration with 1 mg/kg at various time intervals. (percent protection for 100% mortality with untreated group); assay type: functional; conditions: route oral; how it was run: as §2

| SMILES | Protection (Candida albicans [1]) [%] | MIC [2] [µg/mL] | MIC [4] [µg/mL] | further results |
| --- | --- | --- | --- | --- |
| C[C@@H](NC(=O)c1ccc(Cl)cc1NC=O)[C@](O)(Cn1cncn1)c1ccc(F)cc1F | 0 | 0.3 (≈ 0.667 µM) | 0.9 (≈ 2 µM) | Protection (Candida albicans [3]): 0% |
| COc1cccc2c(=O)n([C@H](C)[C@](O)(Cn3cncn3)c3ccc(F)cc3F)cnc12 | 0 | 10 (≈ 23.4 µM) | > 80 | Protection (Candida albicans [3]): 0% |
| C[C@@H](n1cnc2c(Cl)cccc2c1=O)[C@](O)(Cn1cncn1)c1ccc(F)cc1F | 0 | 2.5 (≈ 5.79 µM) | 45 (≈ 104 µM) | Protection (Candida albicans [3]): 0% |
| C[C@@H](NC(=O)c1ccc(C(F)(F)F)cc1)[C@](O)(Cn1cncn1)c1ccc(F)cc1F |  | 4.6 (≈ 10.4 µM) | 22 (≈ 50 µM) | Protection (Candida albicans [5]): 100%; Protection (Candida albicans [6]): 100% |
| C[C@@H](n1cnc2cc(Cl)ccc2c1=O)[C@](O)(Cn1cncn1)c1ccccc1F | 0 | 0.7 (≈ 1.69 µM) | 1.1 (≈ 2.66 µM) | Protection (Candida albicans [3]): 20% |
| C[C@@H](c1nc(-c2ccc(C#N)cc2)cs1)[C@](O)(Cn1cncn1)c1ccc(F)cc1F [RAVUCONAZOLE] |  | 0.3 (≈ 0.686 µM) | 0.8 (≈ 1.83 µM) | Protection (Candida albicans [5]): 50%; Protection (Mus musculus [7]): 20%; Protection (Candida albicans [6]): 0%; Protection (Mus musculus [8]): 0% |
| C[C@H]([C@](O)(Cn1cncn1)c1ccc(F)cc1F)S(C)(=O)=O [GENACONAZOLE] |  | 8.7 (≈ 26.3 µM) | 25 (≈ 75.5 µM) | Protection (Candida albicans [5]): 100%; Protection (Mus musculus [7]): 100%; Protection (Candida albicans [6]): 100%; Protection (Mus musculus [8]): 20% |
| C[C@@H](c1ncncc1F)[C@](O)(Cn1cncn1)c1ccc(F)cc1F [VORICONAZOLE] |  | 0.6 (≈ 1.72 µM) | 0.5 (≈ 1.43 µM) | Protection (Mus musculus [9]): 0%; Protection (Candida albicans [5]): 0%; Protection (Mus musculus [10]): 20%; Protection (Candida albicans [6]): 0% |
| OC(Cn1cncn1)(Cn1cncn1)c1ccc(F)cc1F [FLUCONAZOLE] |  | 30 (≈ 98 µM) | > 80 | Protection (Candida albicans [5]): 100%; Log cfu/g (Oryctolagus cuniculus [11]): 1.44; Log cfu/g (Oryctolagus cuniculus [12]): 1.29 |
| C[C@@H](n1cnc2ncccc2c1=O)[C@](O)(Cn1cncn1)c1ccc(F)cc1F |  | 43 (≈ 108 µM) | > 80 | Protection (Mus musculus [13]): 0%; Protection (Mus musculus [14]): 0% |
| C[C@@H](n1cnc2cc(Cl)ccc2c1=O)[C@](O)(Cn1cncn1)c1ccc(Cl)cc1Cl | 0 | 0.2 (≈ 0.43 µM) | 1.6 (≈ 3.44 µM) | Protection (Mus musculus [14]): 80% |
| C[C@H](n1cnc2cc(Cl)ccc2c1=O)[C@](O)(Cn1cncn1)c1ccc(F)cc1F |  | 7.4 (≈ 17.1 µM) | 65 (≈ 151 µM) | Protection (Mus musculus [15]): 0%; Protection (Mus musculus [16]): 0% |
| C[C@@H](n1cnc2cc(I)ccc2c1=O)[C@](O)(Cn1cncn1)c1ccc(F)cc1F |  | 0.3 (≈ 0.573 µM) | 0.9 (≈ 1.72 µM) | half-life [17]: > 48 h; Protection (Candida albicans [18]): 100%; MIC (Candida albicans [19]): < 0.03 µg/mL; Protection (Candida albicans [20]): 0% |
| C[C@@H](n1cnc2cc(S(=O)(=O)c3ccccc3)ccc2c1=O)[C@](O)(Cn1cncn1)c1ccc(F)cc1F |  | 1.2 (≈ 2.23 µM) | 8.7 (≈ 16.2 µM) | Protection (Candida albicans [18]): 0%; Protection (Candida albicans [20]): 0% |
| C[C@@H](n1cnc2cc(Cl)ccc2c1=O)[C@@](O)(Cn1cncn1)c1ccc(F)cc1F |  | > 80 | > 80 | Protection (Mus musculus [15]): 0%; Protection (Mus musculus [16]): 0% |
| C[C@@H](n1cnc2cc(Cl)ccc2c1=O)[C@](O)(Cn1ccnc1)c1ccc(F)cc1F | 0 | 2 (≈ 4.64 µM) | 28 (≈ 65 µM) | Protection (Candida albicans [3]): 0% |
| CCC(C)n1ncn(-c2ccc(N3CCN(c4ccc(OC[C@@H]5CO[C@@](Cn6cncn6)(c6ccc(Cl)cc6Cl)O5)cc4)CC3)cc2)c1=O (stereo partly specified) [ITRACONAZOLE] |  | 5.2 (≈ 7.37 µM) | 63 (≈ 89.3 µM) | Protection (Candida albicans [5]): 0%; Protection (Candida albicans [6]): 0% |
| COc1cc2ncn([C@H](C)[C@](O)(Cn3cncn3)c3ccc(F)cc3F)c(=O)c2cc1OC | 0 | 7.6 (≈ 16.6 µM) | 80 (≈ 175 µM) | Protection (Candida albicans [3]): 0% |
| C[C@@H](n1ncn(-c2ccc(OCC(F)(F)C(F)F)cc2)c1=O)[C@](O)(Cn1cncn1)c1ccc(F)cc1F |  | 2.6 (≈ 4.79 µM) | 8.9 (≈ 16.4 µM) | Protection (Candida albicans [5]): 100%; Protection (Candida albicans [6]): 100% |
| C[C@@H]1[C@H](O)[C@@H](C)/C=C/C=C/C=C/C=C/C=C/C=C/C=C/[C@H](O[C@@H]2O[C@H](C)[C@@H](O)[C@H](N)[C@@H]2O)C[C@@H]2O[C@](O)(C[C@@H](O)C[C@@H](O)[C@H](O)CC[C@@H](O)C[C@@H](O)CC(=O)O[C@H]1C)C[C@H](O)[C@H]2C(=O)O [AMPHOTERICIN B] |  |  |  | Log cfu/g (Rattus norvegicus): 0.1 |
| C[C@@H](n1cnc2cc(NCc3ccccc3)ccc2c1=O)[C@](O)(Cn1cncn1)c1ccc(F)cc1F |  | 1.2 (≈ 2.39 µM) | 11 (≈ 21.9 µM) | Protection (Candida albicans [18]): 40%; Protection (Candida albicans [20]): 0% |
| C[C@@H](NC(=O)c1ccc(Cl)cc1N)[C@](O)(Cn1cncn1)c1ccc(F)cc1F | 0 | 3.7 (≈ 8.77 µM) | 8.9 (≈ 21.1 µM) | Protection (Candida albicans [3]): 20% |
| C[C@@H](n1cnc2cc(Oc3ccc(Cl)cc3)ccc2c1=O)[C@](O)(Cn1cncn1)c1ccc(F)cc1F |  | 0.7 (≈ 1.34 µM) | 7.1 (≈ 13.6 µM) | Protection (Candida albicans [18]): 100%; Protection (Candida albicans [20]): 80% |
| C[C@@H](n1cnc2cc(F)ccc2c1=O)[C@](O)(Cn1cncn1)c1ccc(F)cc1F |  | 0.9 (≈ 2.17 µM) | 2.5 (≈ 6.02 µM) | half-life [17]: 1.4 h; Protection (Mus musculus [21]): 0%; Protection (Candida albicans [22]): 0%; Protection (Candida albicans [23]): 0%; MIC (Candida albicans [19]): < 0.03 µg/mL |
| C[C@@H](N1CNc2cc(Cl)ccc2C1=O)[C@](O)(Cn1cncn1)c1ccc(F)cc1F | 0 | 0.8 (≈ 1.84 µM) | 2.8 (≈ 6.45 µM) | Protection (Candida albicans [3]): 30% |
| C[C@@H](n1cnc2cc(Sc3ccccc3)ccc2c1=O)[C@](O)(Cn1cncn1)c1ccc(F)cc1F |  | 0.7 (≈ 1.38 µM) | 2 (≈ 3.96 µM) | Protection (Candida albicans [18]): 0%; Protection (Candida albicans [20]): 0% |
| C[C@H](n1cnc2cc(Cl)ccc2c1=O)[C@@](O)(Cn1cncn1)c1ccc(F)cc1F |  | 40 (≈ 92.6 µM) | > 80 | Protection (Mus musculus [13]): 0%; Protection (Mus musculus [14]): 0% |
| C[C@@H](n1cnc2cc(OCC(F)(F)C(F)F)ccc2c1=O)[C@](O)(Cn1cncn1)c1ccc(F)cc1F |  | 0.4 (≈ 0.758 µM) | 18 (≈ 34.1 µM) | Protection (Candida albicans [18]): 100%; Protection (Candida albicans [20]): 100% |
